Laboratory results taken from ChEMBL document CHEMBL1152447, “Benzothiopyranoindole-based antiproliferative agents: synthesis, cytotoxicity, nucleic acids interaction, and topoisomerases inhibition properties” (J Med Chem, 2009).
Active and inactive are the calls of the source. The calls are words filed in the database; no cut-off is given here.

Tests used:
[1] = test system: HeLa; experiment: Cytotoxicity against human HeLa cells after 72 hrs by trypan blue assay; format: functional, cell-based
Procedure, shortened: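 HeLa cells grown in Nutrient Mixture F-12 with 10% heat-inactivated FCS at 37 °C, 5% CO2. Seeded at 4 × 10^4 per well for 24 h, then medium replaced with fresh medium containing test agents for 72 h. Viability by trypan blue. IC50 is the concentration reducing cell number by 50% versus control.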

[2] = test system: HL-60; experiment: Cytotoxicity against human HL60 cells after 72 hrs by trypan blue assay; format: functional, cell-based; details: HL-60, 72 h
Procedure, shortened: (§1)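 Cells seeded at 4 × 10^4 per well and cultured 24 h at 37 °C in 5% CO2. Test agents then added to the complete medium for a further 72 h. Viable cells counted by trypan blue. IC50 is the concentration giving 50% fewer cells than control cultures. HL-60 grown in RPMI 1640 + 15% heat-inactivated FCS; HL-60/MX2 grown in RPMI 1640 + 10% heat-inactivated FCS.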

[3] = Stabilization of supercoiled pBR322 DNA-human recombinant topoisomerase 2 complex assessed as reduction in linear DNA formation
[4] = molecular target: DNA topoisomerase 2-alpha (Homo sapiens) (UniProt P11388); experiment: Inhibition of human recombinant topoisomerase 2-mediated end-labeled DNA cleavage in absence of ATP at 200 uM
[5] = molecular target: DNA topoisomerase 2-alpha (Homo sapiens) (UniProt P11388); experiment: Inhibition of human recombinant topoisomerase 2 relaxation activity assessed as supercoiled pBR322 DNA
Procedure, shortened: (§2)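 Human recombinant topoisomerase IIα (1 U) relaxation of supercoiled pBR322 (0.25 μg) with compound, 60 min at 37 °C. Stopped with SDS/proteinase K (50 μg/mL, 30 min, 37 °C). Products separated on 1% agarose, stained with ethidium bromide 1 μg/mL, UV imaging. Inhibition judged by retained supercoiled DNA. Gels representative of three experiments.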

[6] = molecular target: DNA topoisomerase 2-alpha (Homo sapiens) (UniProt P11388); experiment: Inhibition of human recombinant topoisomerase 2 relaxation activity assessed as supercoiled pBR322 DNA at 2.5 uM; procedure, shortened: as §2
[7] = molecular target: DNA topoisomerase 2-alpha (Homo sapiens) (UniProt P11388); experiment: Inhibition of human recombinant topoisomerase 2 relaxation activity assessed as supercoiled pBR322 DNA at 5 uM; procedure, shortened: as §2
[8] = molecular target: DNA topoisomerase 2-alpha (Homo sapiens) (UniProt P11388); experiment: Inhibition of human recombinant topoisomerase 2-mediated end-labeled DNA cleavage in absence of ATP at 5 uM
[9] = test system: Nucleic Acid; experiment: Binding affinity to salmon testes DNA assessed as negative dichroic signal at 0.04 drug to DNA ratio by LD spectra; format: nucleic-acid assay; details: Salmonidae
Procedure, shortened: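 LD spectra of salmon testes DNA (1.9 × 10^-3 M) in ETN buffer (10 mM TRIS, 10 mM NaCl, 1 mM EDTA, pH 7) at 25 °C over several [drug]/[DNA] ratios. Orientation by shear gradient of 500-700 rpm; each spectrum accumulated four times.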

[10] = Stabilization of supercoiled pBR322 DNA-human recombinant topoisomerase 2 complex assessed as reduction in linear DNA formation at 8 uM
[11] = molecular target: DNA topoisomerase 2-alpha (Homo sapiens) (UniProt P11388); experiment: Inhibition of human recombinant topoisomerase 2 relaxation activity assessed as supercoiled pBR322 DNA at 8 uM; procedure, shortened: as §2
[12] = test system: HL-60; experiment: Ratio of IC50 for mitoxantrone-resistant human HL60/MX2 cells to IC50 for human HL60 cells
[13] = molecular target: T1, Topoisomerase I (Bos taurus) (UniProt Q2HPH0); experiment: Inhibition of calf thymus topoisomerase 1-mediated supercoiled pBR322DNA relaxation activity
T1 sequence (whole entry): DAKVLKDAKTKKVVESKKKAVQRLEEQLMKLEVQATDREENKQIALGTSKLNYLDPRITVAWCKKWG
Procedure, shortened: (§3)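 Calf thymus topoisomerase I (2 U) incubated with supercoiled pBR322 (0.25 μg) and compound for 60 min at 37 °C. Stopped with SDS stop buffer plus 50 μg/mL proteinase K for 30 min at 37 °C. Run on 1% agarose, stained with ethidium bromide 1 μg/mL in TAE, imaged under UV. Gels representative of three experiments.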

[14] = Stabilization of supercoiled pBR322 DNA-human recombinant topoisomerase 2 complex assessed as reduction in linear DNA formation at 20 uM
[15] = molecular target: T1, Topoisomerase I (Bos taurus); experiment: Inhibition of calf thymus topoisomerase 1-mediated supercoiled pBR322DNA relaxation activity at 10 uM; procedure, shortened: as §3
[16] = Cytotoxicity against human mitoxantrone-resistant HL60/MX2 cells after 72 hrs by trypan blue assay; format: functional, cell-based; details: HL60/MX2, 72 h; procedure, shortened: as §1
[17] = Stabilization of supercoiled pBR322 DNA-human recombinant topoisomerase 2 complex assessed as reduction in linear DNA formation at 10 uM
[18] = Stabilization of supercoiled pBR322 DNA-human recombinant topoisomerase 2 complex assessed as reduction in linear DNA formation at 5 uM

DNA topoisomerase 2-alpha (Homo sapiens), sequence (P11388 whole entry): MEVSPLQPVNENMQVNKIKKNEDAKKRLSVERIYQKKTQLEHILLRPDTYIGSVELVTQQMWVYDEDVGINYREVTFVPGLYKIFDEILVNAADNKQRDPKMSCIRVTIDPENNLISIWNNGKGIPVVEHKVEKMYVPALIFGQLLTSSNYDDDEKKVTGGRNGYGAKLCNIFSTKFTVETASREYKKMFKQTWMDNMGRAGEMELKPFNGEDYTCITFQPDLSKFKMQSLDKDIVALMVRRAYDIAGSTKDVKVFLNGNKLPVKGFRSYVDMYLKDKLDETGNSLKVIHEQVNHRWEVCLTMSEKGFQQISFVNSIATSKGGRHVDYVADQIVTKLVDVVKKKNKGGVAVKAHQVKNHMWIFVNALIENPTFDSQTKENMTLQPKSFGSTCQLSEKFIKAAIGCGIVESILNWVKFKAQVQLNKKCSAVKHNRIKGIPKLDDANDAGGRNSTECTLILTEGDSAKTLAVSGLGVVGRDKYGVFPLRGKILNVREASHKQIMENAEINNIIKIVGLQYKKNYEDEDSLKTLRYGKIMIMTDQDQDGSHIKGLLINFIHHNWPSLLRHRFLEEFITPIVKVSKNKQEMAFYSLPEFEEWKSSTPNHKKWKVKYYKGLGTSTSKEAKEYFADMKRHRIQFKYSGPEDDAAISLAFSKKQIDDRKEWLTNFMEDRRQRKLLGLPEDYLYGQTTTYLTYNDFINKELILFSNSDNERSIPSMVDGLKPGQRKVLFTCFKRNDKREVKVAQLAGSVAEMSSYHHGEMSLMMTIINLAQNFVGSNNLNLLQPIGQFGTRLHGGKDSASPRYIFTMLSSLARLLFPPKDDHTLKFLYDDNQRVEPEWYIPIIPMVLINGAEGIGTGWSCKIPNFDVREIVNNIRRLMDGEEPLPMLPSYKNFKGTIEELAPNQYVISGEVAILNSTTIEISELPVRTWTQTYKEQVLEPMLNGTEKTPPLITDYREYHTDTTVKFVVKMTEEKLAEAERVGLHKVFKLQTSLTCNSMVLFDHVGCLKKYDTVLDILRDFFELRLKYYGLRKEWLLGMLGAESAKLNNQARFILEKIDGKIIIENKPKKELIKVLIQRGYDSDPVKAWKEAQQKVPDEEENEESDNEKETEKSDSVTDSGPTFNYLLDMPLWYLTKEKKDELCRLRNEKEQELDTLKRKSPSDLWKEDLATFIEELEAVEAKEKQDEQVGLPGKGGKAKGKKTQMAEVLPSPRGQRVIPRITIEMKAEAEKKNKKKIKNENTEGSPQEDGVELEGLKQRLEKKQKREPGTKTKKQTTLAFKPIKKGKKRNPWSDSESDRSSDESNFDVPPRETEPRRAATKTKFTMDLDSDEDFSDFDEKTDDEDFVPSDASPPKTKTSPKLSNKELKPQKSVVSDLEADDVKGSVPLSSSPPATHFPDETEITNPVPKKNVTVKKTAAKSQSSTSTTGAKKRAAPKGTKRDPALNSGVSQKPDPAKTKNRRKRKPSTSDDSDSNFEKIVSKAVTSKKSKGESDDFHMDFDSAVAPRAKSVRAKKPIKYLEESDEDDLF

Work on Cc1c2ccncc2c(C)c2c1[nH]c1ccccc12 [ELLIPTECINE] yielded an IC50 [1] of 0.29 µM and an IC50 [2] of 0.66 µM.

With CCN(CC)CCn1c2ccc(Cl)cc2c2sc3cc(OC)ccc3c(=O)c21 the IC50 [1] was 1.12 µM and the IC50 [2] was 0.71 µM.

Molecule CCN(CC)CCCn1c2ccc(OC)cc2c2sc3cc(OC)ccc3c(=O)c21 has an IC50 [1] of 2.5 µM and an IC50 [2] of 1.5 µM.

Molecule COc1ccc2c(=O)c3c(sc2c1)c1cc(Cl)ccc1n3CCN(C)C has an IC50 [1] of 1.82 µM and an IC50 [2] of 1.17 µM.

In the case of COc1ccc2c(=O)c3c(sc2c1)c1cc(OC)ccc1n3CCN(C)C, the Activity [3] is reported as “inactive”, the IC50 [1] is reported as 2.15 µM and the Activity [4] is reported as “Active”. The Activity [5] was “Dose-dependent effect”, the IC50 [2] was 0.66 µM and the Activity [6] was “Active”. The Activity [7] was “Active” and the Activity [8] was “Active”.

For CCN(CC)CCn1c2ccc(OC)cc2c2sc3cc(OC)ccc3c(=O)c21, the IC50 [1] was 2.3 µM and the IC50 [2] was 1.1 µM.

For O=c1c2ccc(Cl)cc2sc2c1[nH]c1ccccc12, the IC50 [1] was > 20 µM and the IC50 [2] was > 20 µM.

Work on CCN(CC)CCCn1c2ccc(Cl)cc2c2sc3cc(OC)ccc3c(=O)c21 yielded an IC50 [1] of 1.68 µM and an IC50 [2] of 1.02 µM.

In the case of CCN(CC)CCCn1c2ccccc2c2sc3cc(OC)ccc3c(=O)c21, the IC50 [1] is reported as 3.9 µM, the Activity [9] is reported as “Active” and the IC50 [2] is reported as 2.4 µM. The Activity [6] was “Active”.

CN(C)CCCn1c2ccccc2c2sc3cc(Cl)ccc3c(=O)c21 gave an IC50 [1] of 14.1 µM and an IC50 [2] of 7.19 µM.

For CCN(CC)CCn1c2ccccc2c2sc3cc(Cl)ccc3c(=O)c21, the IC50 [1] was 4.33 µM and the IC50 [2] was 3.21 µM.

With CCN(CC)CCn1c2ccccc2c2sc3cc(OC)ccc3c(=O)c21 the IC50 [1] was 2.7 µM, the Activity [9] was “Active” and the IC50 [2] was 1.8 µM. For the same molecule, the Activity [6] was “Active”.

With COc1cc(NS(C)(=O)=O)ccc1Nc1c2ccccc2nc2ccccc12 the Activity [10] was “Active” and the Activity [11] was “Active”.

For COc1ccc2c(=O)c3[nH]c4ccc(Cl)cc4c3sc2c1, the IC50 [1] was > 20 µM and the IC50 [2] was > 20 µM.

For COc1ccc2c(=O)c3[nH]c4ccc(OC)cc4c3sc2c1, the IC50 [1] was > 20 µM and the IC50 [2] was > 20 µM.

For COc1ccc2c(=O)c3[nH]c4ccccc4c3sc2c1, the IC50 [1] was > 20 µM, the Activity [9] was “Active” and the IC50 [2] was > 20 µM. The Activity [6] was “Active”.

In the case of COc1ccc2c(=O)c3c(sc2c1)c1cc(OC)ccc1n3CCCN(C)C, the IC50 [1] is reported as 2.6 µM and the IC50 [2] is reported as 1.35 µM.

In the case of CN(C)CCn1c2ccccc2c2sc3cc(Cl)ccc3c(=O)c21, the IC50 [1] is reported as 1.53 µM and the IC50 [2] is reported as 1.31 µM.

CCN(CC)CCCn1c2ccccc2c2sc3cc(Cl)ccc3c(=O)c21 showed an IC50 [1] of 2.91 µM and an IC50 [2] of 2.64 µM.

For COc1ccc2c(=O)c3c(sc2c1)c1ccccc1n3CCN(C)C, the IC50 [1] was 1.3 µM, the “Ratio IC50” value [12] was 6 and the Activity [9] was “Active”. The Activity [13] was “Dose-dependent effect”, the Activity [14] was “Active” and the Activity [15] was “Active”. For the same molecule, the Activity [5] was “Dose-dependent effect”, the IC50 [2] was 0.41 µM and the IC50 [16] was 2.35 µM. The Activity [17] was “Active”, the Activity [6] was “Active” and the Activity [7] was “Active”. For the same molecule, the Activity [18] was “Active”.

In the case of COc1ccc2c(=O)c3c(sc2c1)c1cc(Cl)ccc1n3CCCN(C)C, the IC50 [1] is reported as 1.85 µM and the IC50 [2] is reported as 1.07 µM.

For COc1ccc2c(=O)c3c(sc2c1)c1ccccc1n3CCCN(C)C, the IC50 [1] was 2.9 µM, the IC50 [2] was 1.9 µM and the Activity [6] was “Active”.
